What is called Ki is the dissociation constant of the complex between target and ligand, obtained from inhibition or displacement. High values mean a looser hold on the target, low ones a stronger hold on the target.

The results in this text go back to ChEMBL document CHEMBL1138658, “Novel 2-aminotetralin and 3-aminochroman derivatives as selective serotonin 5-HT7 receptor agonists and antagonists” (J Med Chem, 2004).

The target of assay [1] is T1, Adrenergic receptor alpha-1 (Rattus norvegicus, UniProt P15823+P23944+P43140).
T1 sequence (P15823 whole entry): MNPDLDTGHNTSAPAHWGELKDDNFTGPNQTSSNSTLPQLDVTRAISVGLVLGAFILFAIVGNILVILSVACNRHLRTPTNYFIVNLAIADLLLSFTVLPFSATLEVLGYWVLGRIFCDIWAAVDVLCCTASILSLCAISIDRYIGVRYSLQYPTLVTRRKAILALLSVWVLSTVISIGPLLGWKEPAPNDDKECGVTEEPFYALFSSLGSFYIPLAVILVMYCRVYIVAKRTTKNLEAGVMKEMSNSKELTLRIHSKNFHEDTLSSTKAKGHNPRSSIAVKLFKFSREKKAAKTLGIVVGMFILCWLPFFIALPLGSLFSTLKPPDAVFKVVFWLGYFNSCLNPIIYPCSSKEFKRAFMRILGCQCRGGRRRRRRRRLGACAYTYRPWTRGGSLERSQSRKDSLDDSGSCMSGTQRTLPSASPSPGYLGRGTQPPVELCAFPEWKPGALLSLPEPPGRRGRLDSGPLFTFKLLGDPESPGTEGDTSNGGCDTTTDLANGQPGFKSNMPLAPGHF
T1 sequence (P23944 whole entry): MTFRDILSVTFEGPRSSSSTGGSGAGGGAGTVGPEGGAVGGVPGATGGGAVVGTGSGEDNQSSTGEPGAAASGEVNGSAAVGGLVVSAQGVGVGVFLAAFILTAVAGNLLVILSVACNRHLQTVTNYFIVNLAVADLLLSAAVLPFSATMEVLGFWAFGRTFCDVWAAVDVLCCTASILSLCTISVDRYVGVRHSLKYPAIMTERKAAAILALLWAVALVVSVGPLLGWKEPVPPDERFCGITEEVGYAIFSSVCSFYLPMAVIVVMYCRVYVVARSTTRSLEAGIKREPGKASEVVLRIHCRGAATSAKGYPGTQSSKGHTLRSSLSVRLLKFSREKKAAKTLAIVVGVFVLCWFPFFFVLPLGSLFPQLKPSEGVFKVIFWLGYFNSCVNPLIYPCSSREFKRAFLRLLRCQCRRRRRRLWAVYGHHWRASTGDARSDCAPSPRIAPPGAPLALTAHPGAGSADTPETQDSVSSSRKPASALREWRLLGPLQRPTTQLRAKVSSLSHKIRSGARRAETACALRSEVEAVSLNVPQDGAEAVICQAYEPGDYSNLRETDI
T1 sequence (P43140 whole entry): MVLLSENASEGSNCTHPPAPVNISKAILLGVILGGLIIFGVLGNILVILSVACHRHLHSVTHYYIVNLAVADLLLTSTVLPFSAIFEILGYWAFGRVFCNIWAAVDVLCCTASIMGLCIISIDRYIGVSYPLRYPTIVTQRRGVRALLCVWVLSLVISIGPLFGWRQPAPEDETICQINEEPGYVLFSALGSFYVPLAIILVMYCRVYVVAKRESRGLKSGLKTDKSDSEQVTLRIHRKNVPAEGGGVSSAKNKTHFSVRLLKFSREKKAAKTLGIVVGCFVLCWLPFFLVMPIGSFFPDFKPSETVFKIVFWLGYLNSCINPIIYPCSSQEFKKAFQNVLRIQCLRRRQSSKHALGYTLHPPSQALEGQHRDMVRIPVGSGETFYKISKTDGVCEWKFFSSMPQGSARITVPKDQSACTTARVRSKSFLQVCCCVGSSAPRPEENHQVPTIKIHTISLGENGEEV
Put plainly: Inhibition of [3H]prazosin binding to rat cortex Alpha 1 receptor.

Assay [2] deals with 5-hydroxytryptamine receptor 2A (Rattus norvegicus, UniProt P14842). The assay is described as follows: Inhibition of [3H]- Ketanserin binding to rat cortex 5-HT2A receptor.
The target of assay [3] is 5-hydroxytryptamine receptor 7 (Rattus norvegicus, UniProt P32305). The assay is described as follows: Inhibition of [3H]5-HT binding to rat 5-HT7 receptor. Put shortly:
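Displacement of [3H]-5-HT from rat 5-HT7 receptor expressed in CHO or Sf9 cells.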

Assay [4] addresses T2, 5-hydroxytryptamine receptor 1A (Rattus norvegicus, UniProt P19327).
T2 sequence (P19327 whole entry): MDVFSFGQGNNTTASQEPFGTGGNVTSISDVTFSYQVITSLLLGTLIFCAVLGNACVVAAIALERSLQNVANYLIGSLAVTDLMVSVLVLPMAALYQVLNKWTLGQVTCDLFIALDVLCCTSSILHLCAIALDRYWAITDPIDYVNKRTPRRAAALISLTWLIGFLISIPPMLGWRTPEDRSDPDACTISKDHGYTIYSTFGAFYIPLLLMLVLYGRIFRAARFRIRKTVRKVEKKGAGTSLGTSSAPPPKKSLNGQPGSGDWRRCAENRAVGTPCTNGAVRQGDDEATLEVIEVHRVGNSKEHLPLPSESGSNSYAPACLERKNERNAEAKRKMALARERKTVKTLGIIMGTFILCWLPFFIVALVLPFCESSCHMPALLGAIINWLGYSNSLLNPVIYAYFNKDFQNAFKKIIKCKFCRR
The assay is described as follows: Inhibition of [3H]8-OH-DPAT binding to rat 5-hydroxytryptamine 1A receptor. Put shortly:
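Radioligand [3H]-8-OH-DPAT; receptor source either CHO cells expressing human 5-HT1A or rat hippocampal cells.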

Chain of 5-hydroxytryptamine receptor 7 (P32305 whole entry): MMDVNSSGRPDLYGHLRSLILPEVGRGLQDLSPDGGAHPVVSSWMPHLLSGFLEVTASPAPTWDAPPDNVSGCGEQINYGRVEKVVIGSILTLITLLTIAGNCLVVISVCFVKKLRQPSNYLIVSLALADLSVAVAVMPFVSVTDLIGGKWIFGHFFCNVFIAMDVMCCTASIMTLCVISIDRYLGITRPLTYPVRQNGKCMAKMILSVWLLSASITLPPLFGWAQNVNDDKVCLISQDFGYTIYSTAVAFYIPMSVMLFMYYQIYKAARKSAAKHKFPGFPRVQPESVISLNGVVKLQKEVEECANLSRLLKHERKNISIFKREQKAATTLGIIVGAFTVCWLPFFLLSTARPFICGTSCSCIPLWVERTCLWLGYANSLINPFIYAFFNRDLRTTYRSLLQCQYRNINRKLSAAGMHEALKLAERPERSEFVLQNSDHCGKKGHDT
Chain of 5-hydroxytryptamine receptor 2A (P14842 whole entry): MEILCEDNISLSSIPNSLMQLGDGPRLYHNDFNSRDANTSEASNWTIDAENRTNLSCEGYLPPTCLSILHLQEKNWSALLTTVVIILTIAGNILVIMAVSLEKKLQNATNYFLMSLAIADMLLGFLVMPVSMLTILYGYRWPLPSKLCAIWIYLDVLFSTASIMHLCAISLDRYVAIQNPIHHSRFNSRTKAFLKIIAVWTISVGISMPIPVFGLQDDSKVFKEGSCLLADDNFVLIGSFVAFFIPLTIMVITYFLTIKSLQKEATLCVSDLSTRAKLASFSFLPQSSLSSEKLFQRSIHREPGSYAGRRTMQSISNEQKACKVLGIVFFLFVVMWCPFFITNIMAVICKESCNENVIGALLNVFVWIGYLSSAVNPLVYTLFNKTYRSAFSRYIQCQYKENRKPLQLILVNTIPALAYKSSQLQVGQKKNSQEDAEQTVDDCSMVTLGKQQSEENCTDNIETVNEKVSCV

In the case of `CCCN(CCC)[C@H]1CCc2c(cccc2-c2c(OC)cccc2OC)C1`, the Ki is over 1000 nM in assay [1], 1450 nM in assay [2], 7.9 nM in assay [3] and 347 nM in assay [4].

As for `COc1cccc(OC)c1-c1cccc2c1CC[C@H](N(C)C)C2`, the Ki in assay [1] came to 3670 nM; in assay [2], 1340 nM; in assay [3] it was 2.55 nM; in assay [4] it was 1420 nM.
